In PubChem BioAssay:
Records with an inconclusive call do not appear.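 The calls were made as follows, unless noted: active = cell viability at or below a set limit in both duplicate runs, the limit being the all-compound median minus 4 SD (cut at about 23% in these data, passing the limit was not always enough); inconclusive = no clear call, values can overlap the other calls; inactive = the rest.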

What was measured:
[1] = S. cerevisiae growth inhibition in permissive medium (OD615), pilot counter-assay for S. cerevisiae lifespan shortening project, permissive growth control (AID 705;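 active = growth inhibition above 25% in both replicates, a cutoff set 3 SD above the mean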); details: OD615, 24 h, at 10 µM, hits give high values
Summary of the method: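 Material: engineered DeaD yeast; compound dosing: one dose 10 µM, DMSO 0.25% final; measure: yeast growth inhibition indicated by reduced 24 h OD615; detection: OD615 turbidity read; incubation: cells pre-grown 4 h, then 24 h compound exposure, 30 °C humidified; medium: permissive synthetic complete medium with raffinose and galactose carbon sources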

[2] = S. cerevisiae growth inhibition in restrictive medium, OD615, pilot screen, restrictive growth control, yeast lifespan reduction project (AID 706;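 active = growth inhibition above a set limit, 3 SD over mean compound inhibition, in both replicates, cut at about 43% in these data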;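 also: modified DeaD lifespan yeast strain shifted to restrictive glucose medium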); details: OD615, 48 h, at 10 µM, hits give high values
Summary of the method: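 material = engineered S. cerevisiae DeaD strain | medium = glucose-based CSMM-D restrictive medium | times = 4 h pre-incubation, 48 h exposure at 30 °C | technique = OD615 absorbance reading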

[3] = doxorubicin toxicity protection in MRP-1 cells – H69AR cells, CellTiter-Glo, duplicate, MRP-1 activator project, pilot screen (AID 807;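 active = viability increase at or above a cutoff of the median across tested compounds plus 3 SD, cut at about 8.5% in these data, passing the limit was not always enough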;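 also: compound pretreatment 18-22 h then 72 h combined with doxorubicin; 0% = doxorubicin alone and 100% = vehicle without doxorubicin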); details: H69AR viability with doxorubicin, CellTiter-Glo luminescence; at 10 µM; hits give high values
[4] = viability of HCT116 without oncogenic beta-catenin – human colon tumor cells, pilot screen (AID 823); details: HCT116 beta-catenin knockout viability, CellTiter-Glo, 60 h; at 10 µM; hits give low values;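 also: 0% = wells killed by 20 µM Hyamine and 100% = untreated DMSO cell wells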
[5] = viability of PTEN-null HCT116 cells – cell-based, HCT116 clonal line, CellTiter-Glo, pilot screen (AID 824;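 active = viability at or below 27.92% in each of two runs, the all-compound median minus 4 SD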;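 also: 0% = 20 µM Hyamine control and 100% = vehicle cell control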); details: HCT116 PTEN-deleted viability, 60 h, at 10 µM, hits give low values
[6] = RAM pathway blockade in budding yeast – dse1pr::URA3 reporter, 5-FOA selection, pilot screen (AID 869;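 active = inhibition over a set limit, the all-compound mean plus 3 SD, in both replicate runs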;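 also: 0% = DMSO wells with no growth and 100% = 10 µM 1-NA-PP1 with full growth; RAM network block rescues cells from 5-FOA so hits raise OD615 growth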); details: S. cerevisiae dse1pr::URA3 5-FOA growth, OD615, 2 d; at 10 µM; hits give high values; strain carries analog-sensitive mutant Cbk1 kinase
[7] = RAM signaling pathway blockade in yeast – S. cerevisiae, Pdr1DBD-CYC8 efflux-inhibited sensitized strain, primary screen (AID 1298;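 active = RAM network inhibition above 8.4% in each of two replicates, 3 SD over the compound average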;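 also: 0% = DMSO untreated cells without growth and 100% = 10 µM 1-NA-PP1 full growth; higher means more yeast growth rescued from 5-FOA killing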); details: S. cerevisiae cbk1-as DSE1-URA3 strain, 5-FOA growth OD615, 2 d; at 50 µM; hits give high values

CC1(C(=O)NCc2cccnc2)CCC(=O)N1CCc1ccccc1 (stereo not drawn)
inactive: growth inhibition [1] 4.98% | growth inhibition [2] 3.93% | viability increase [3] -0.87% | viability [4] 97% | viability [5] 102% | inhibition [6] 2.94% | RAM network inhibition [7] 2.65%

O=C(CSc1ncnc2c1oc1ccccc12)Nc1cccc(C(F)(F)F)c1
inactive: growth inhibition [1] -12.2% | growth inhibition [2] -15.6% | viability increase [3] 1.15% | viability [4] 86.3% | viability [5] 84% | inhibition [6] 3.52% | RAM network inhibition [7] 7.32%

COc1ccc(C)cc1NC(=O)C1CCCN(S(=O)(=O)c2c(C)noc2/C=C/N(C)C)C1 (stereo not drawn)
inactive: growth inhibition [1] -4.98% | growth inhibition [2] 3.38% | viability increase [3] -0.74% | viability [4] 102% | viability [5] 100% | inhibition [6] -0.18% | RAM network inhibition [7] 4.58%

Cc1ccc(F)c(NC=C2C(=O)OC(C)(C)OC2=O)c1
inactive: growth inhibition [1] -10.2% | growth inhibition [2] -7.67% | viability increase [3] 0.97% | viability [4] 87.9% | viability [5] 92.8% | inhibition [6] 2.53% | RAM network inhibition [7] 2.44%

COCCCNC(=O)c1oc2ccc(S(=O)(=O)N(C)C3CCCCC3)cc2c1C
inactive: growth inhibition [1] 1.36% | growth inhibition [2] 5.4% | viability increase [3] 0.15% | viability [4] 90.1% | viability [5] 94.2% | inhibition [6] -0.46% | RAM network inhibition [7] 1.23%

COCCN1C(=O)c2oc3ccccc3c(=O)c2C1c1ccc(O)c(OC)c1 (stereo not drawn)
inactive: growth inhibition [1] -9.35% | growth inhibition [2] -0.41% | viability increase [3] -3.27% | viability [4] 97.5% | viability [5] 93.2% | inhibition [6] 0.49% | RAM network inhibition [7] 8.37%

CC(Sc1nnc(Cn2c(=O)sc3ccccc32)n1C)c1ccccc1 (stereo not drawn)
inactive: growth inhibition [1] -3.63% | growth inhibition [2] 15.1% | viability increase [3] 0.33% | viability [4] 92.8% | viability [5] 96.3% | inhibition [6] 1.69% | RAM network inhibition [7] 11.7%

CC(O)Cc1nsc(NC(=O)c2cccs2)n1 (stereo not drawn)
inactive: growth inhibition [1] -11.4% | growth inhibition [2] -8.99% | viability increase [3] -0.55% | viability [4] 104% | viability [5] 100% | inhibition [6] 0.84% | RAM network inhibition [7] 0.26%

CC1CC(C)CN(CCCNC(=O)Cc2c(C(=O)O)[nH]c3ccccc23)C1 (stereo not drawn)
inactive: growth inhibition [1] -11.5% | growth inhibition [2] -13.5% | viability increase [3] -0.1% | viability [4] 103% | viability [5] 99.6% | inhibition [6] 0.68% | RAM network inhibition [7] 1.78%

O=C1CCC/C1=c1\s/c(=C\c2cccnc2)c(=O)n1-c1ccccc1
inactive: growth inhibition [1] -9.13% | growth inhibition [2] -8.32% | viability increase [3] -5.83% | viability [4] 103% | viability [5] 89.6% | inhibition [6] 0.465% | RAM network inhibition [7] 7.11%

Cc1ccnc(SCCn2c(N3CCC(C)CC3)nc3c2c(=O)[nH]c(=O)n3C)n1
inactive: growth inhibition [1] -10.1% | growth inhibition [2] -6.83% | viability increase [3] -2.18% | viability [4] 106% | viability [5] 100% | inhibition [6] 0.24% | RAM network inhibition [7] -1.36%

Cc1ccc(N2CCN(c3cc(C)nc4nc(C)nn34)CC2)c(C)c1
inactive: growth inhibition [1] -17.8% | growth inhibition [2] 25.7% | viability increase [3] -2.76% | viability [4] 83.3% | viability [5] 75.8% | inhibition [6] -0.325% | RAM network inhibition [7] 2.52%

CCOC(=O)Cc1cnc(NC(=O)c2ccccc2)s1
inactive: growth inhibition [1] 6.17% | growth inhibition [2] 5.05% | viability increase [3] -1.51% | viability [4] 92.3% | viability [5] 89.6% | inhibition [6] 0.365% | RAM network inhibition [7] 2.27%

Cc1ccc(O)c(N=CC2=C(O)c3ccccc3C2=O)c1
inactive: growth inhibition [1] -0.76% | growth inhibition [2] 5.53% | viability increase [3] -3.88% | viability [4] 61.6% | viability [5] 64.2% | inhibition [6] 1.85% | RAM network inhibition [7] 1.92%

O=c1cc(N2CCN(c3ccccc3)CC2)[nH]c(=O)n1Cc1ccc(F)cc1
inactive: growth inhibition [1] 6.47% | growth inhibition [2] -4.22% | viability increase [3] 0.72% | viability [4] 89.6% | viability [5] 80.9% | inhibition [6] 2.68% | RAM network inhibition [7] 3.61%

CC(C)(C)n1nc2c(c1NC(=O)c1ccc(Br)cc1)CS(=O)C2 (stereo not drawn)
inactive: growth inhibition [1] -8.25% | growth inhibition [2] -4.19% | viability increase [3] 0.64% | viability [4] 107% | viability [5] 99.2% | inhibition [6] 0.495% | RAM network inhibition [7] -0.53%

O=C1NC(=O)C(CC(=O)N(Cc2ccco2)C2(C(=O)NC3CCCCC3)CCCCC2)N1 (stereo not drawn)
inactive: growth inhibition [1] -7.57% | growth inhibition [2] -7.79% | viability increase [3] -2.17% | viability [4] 104% | viability [5] 93.4% | inhibition [6] -0.005% | RAM network inhibition [7] 2.23%

CCc1ccc(C2CC(c3ccc(C)cc3)n3nc(N)nc3N2)cc1 (stereo not drawn)
inactive: growth inhibition [1] 5.21% | growth inhibition [2] 24.1% | viability increase [3] 0.11% | viability [4] 101% | viability [5] 107% | inhibition [6] 1.35% | RAM network inhibition [7] 8.9%

COCCNC(=O)Cn1ncc2ccsc2c1=O
inactive: growth inhibition [1] -1.34% | growth inhibition [2] 5.16% | viability increase [3] 0.35% | viability [4] 107% | viability [5] 100% | inhibition [6] 2.33% | RAM network inhibition [7] 4.98%

Cc1ccc(N(C)C(=O)N2CCN(S(=O)(=O)c3ccc(C)cc3)CC2)cc1
inactive: growth inhibition [1] -1.22% | growth inhibition [2] -7.74% | viability increase [3] -1.03% | viability [4] 93.7% | viability [5] 96.6% | inhibition [6] 0.215% | RAM network inhibition [7] 6.2%

COc1ccccc1OCC(=O)N(Cc1nc(-c2ccc(Cl)cc2)no1)C(C)C
inactive: growth inhibition [1] -16.3% | growth inhibition [2] -10.6% | viability increase [3] 2.37% | viability [4] 84.7% | viability [5] 82.5% | inhibition [6] 1.4% | RAM network inhibition [7] 6.52%

CCN(c1cccc(C)c1)S(=O)(=O)c1cccc2nsnc12
inactive: growth inhibition [1] -12.6% | growth inhibition [2] -20.3% | viability increase [3] -3.59% | viability [4] 77.1% | viability [5] 88.8% | inhibition [6] 1.4% | RAM network inhibition [7] 4.75%

CCOC(=O)N1CCN(C(=O)CN(c2cc(Cl)ccc2OC)S(=O)(=O)c2ccccc2)CC1
inactive: growth inhibition [1] 6.4% | growth inhibition [2] -12% | viability increase [3] -2.13% | viability [4] 97.1% | viability [5] 84.1% | inhibition [6] 1.68% | RAM network inhibition [7] 2.07%

Fc1ccccc1N1CCN(C2CCN(Cc3c[nH]c4ccccc34)CC2)CC1
inactive: growth inhibition [1] -1.12% | growth inhibition [2] 2.13% | viability increase [3] -6.63% | viability [4] 47.1% | viability [5] 58.8% | inhibition [6] 1.08% | RAM network inhibition [7] 0.22%
